Experimental data as given in ChEMBL document CHEMBL4266056, “Discovery and Pharmacology of a Novel Somatostatin Subtype 5 (SSTR5) Antagonist: Synergy with DPP-4 Inhibition” (ACS Med Chem Lett, 2018).
Calls of active or inactive are those of the source. The calls are words filed in the database; no cut-off is given here.

Assays:
[1] = molecular target: Potassium voltage-gated channel subfamily E member 1 (Homo sapiens, UniProt P15382); assay: Inhibition of IKs (unknown origin)
Pancreatic islet [2] = assay: Induction of SST-14 secretion in human pancreatic islets in presence of glucose by ELISA; assay type: functional, cell-based
Outline: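 In the same human islet incubations, SST-14 and glucagon secretion were monitored alongside insulin.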

Mus musculus [3] = assay: Antidiabetic activity in HFD fed C57BL/6N mouse assessed as decrease in blood glucose AUC at 1 mg/kg administered as single oral dose pretreated for 60 mins followed by glucose challenge measured after 120 mins by OGTT; assay type: functional; set-up: scale not given: the % may be the effect or the level left
Outline: (§1)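 Oral dose titration (0.03-3 mg/kg) in HFD-fed mice, n=8. Dosing was followed by an oral glucose tolerance test. Net blood glucose AUC was expressed as % reduction versus vehicle, with P values versus vehicle.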

[4] = Drug uptake in C57BL/6N mouse whole blood at 1 mg/kg, po measured at 3 hrs; assay type: ADME, organism-based; settings: read-out: Drug uptake
Outline: (§2)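 Whole-blood compound exposure was measured 3 h after oral dosing (0.03-3 mg/kg) in HFD mice run through the OGTT dose titration. Unbound levels were derived using the plasma free fraction.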

[5] = Fraction unbound in rhesus monkey plasma at 0.1 uM using [3H]-labeled compound; assay type: ADME, cell-free, Macaca mulatta
[6] = Clearance in rat at 1 mg/kg, iv or 2 mg/kg, po; assay type: ADME, organism-based; settings: in vivo
Outline: (§3)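 Rat pharmacokinetics after separate intravenous (1 mg/kg) and oral (2 mg/kg) dosing. Clearance is reported in mL/kg/min and half-life in hours. Oral bioavailability is given as F (%).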

Pancreatic islet [7] = assay: Induction of glucose-dependent insulin secretion in human pancreatic islets at 0.5 and 5 uM preincubated for 30 mins with glucose followed by compound addition measured after 60 mins by ELISA
Pancreatic islet [8] = assay: Induction of glucose-dependent insulin secretion in human pancreatic islets at 0.5 to 5 uM preincubated for 30 mins with 2 mM glucose followed by compound addition measured after 60 mins by ELISA; assay type: functional, cell-based
Outline: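 Isolated pancreatic islets from non-diabetic human donors were incubated with compound at 0.5 or 5 µM in 2 mM (G2) or 16 mM (G16) glucose. Insulin secretion was measured against a DMSO control, with P<0.05 significance.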

[9] = Oral bioavailability in rhesus monkey at 1 mg/kg; assay type: ADME, organism-based, Macaca mulatta; settings: in vivo
Cytochrome P450 2D6 = Cytochrome P450 2D6 (Homo sapiens, UniProt P10635); assay: Inhibition of human CYP2D6; assay type: ADME
Cytochrome P450 2D6, sequence (P10635 whole entry): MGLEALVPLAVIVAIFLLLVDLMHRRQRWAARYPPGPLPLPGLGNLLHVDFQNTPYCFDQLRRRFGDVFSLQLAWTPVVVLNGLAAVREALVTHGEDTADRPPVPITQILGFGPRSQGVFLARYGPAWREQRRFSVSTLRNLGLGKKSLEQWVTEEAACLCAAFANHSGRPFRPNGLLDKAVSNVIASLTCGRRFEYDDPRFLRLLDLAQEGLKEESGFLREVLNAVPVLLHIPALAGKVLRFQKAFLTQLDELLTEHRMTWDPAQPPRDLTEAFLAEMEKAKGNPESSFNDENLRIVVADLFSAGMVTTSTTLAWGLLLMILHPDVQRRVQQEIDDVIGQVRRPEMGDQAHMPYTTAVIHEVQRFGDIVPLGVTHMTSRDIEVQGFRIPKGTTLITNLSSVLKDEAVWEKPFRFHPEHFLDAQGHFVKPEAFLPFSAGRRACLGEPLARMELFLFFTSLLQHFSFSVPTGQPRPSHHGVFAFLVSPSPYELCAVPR

[10] = Volume of distribution in rhesus monkey at […], iv or 1 mg/kg, po; assay type: ADME, organism-based, Macaca mulatta; settings: in vivo
[11] = Half life in dog at […], iv or 1 mg/kg, po; assay type: ADME, organism-based, Canis lupus familiaris; settings: in vivo
[12] = molecular target: Somatostatin receptor type 2 (Homo sapiens, UniProt P30874); assay: Antagonist activity at human SSTR2 expressed in CHO-K1 cell membranes; assay type: functional, cell-based
Somatostatin receptor type 2, sequence (P30874 whole entry): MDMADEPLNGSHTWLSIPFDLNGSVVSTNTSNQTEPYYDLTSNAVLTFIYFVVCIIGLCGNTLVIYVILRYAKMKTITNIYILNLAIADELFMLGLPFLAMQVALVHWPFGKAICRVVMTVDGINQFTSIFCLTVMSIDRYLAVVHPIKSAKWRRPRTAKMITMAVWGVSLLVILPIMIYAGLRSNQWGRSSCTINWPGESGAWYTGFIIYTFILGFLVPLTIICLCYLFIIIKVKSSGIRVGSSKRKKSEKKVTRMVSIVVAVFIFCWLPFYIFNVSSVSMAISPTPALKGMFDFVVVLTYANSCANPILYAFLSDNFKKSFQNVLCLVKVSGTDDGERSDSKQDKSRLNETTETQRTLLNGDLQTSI
Outline: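 Counter-screen by filtration membrane binding: competitive displacement of radiolabeled SST-28 from cell membranes expressing human SSTR1, SSTR2, SSTR3 or SSTR4. The IC50 is the mean of at least duplicate experiments within a maximal threefold range.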

[13] = Oral bioavailability in dog at 1 mg/kg; assay type: ADME, organism-based, Canis lupus familiaris; settings: in vivo
[14] = Unbound plasma concentration in C57BL/6N mouse plasma at 0.3 mg/kg, po measured at 3 hrs; assay type: ADME, organism-based; settings: in vivo
[15] = molecular target: Voltage-dependent L-type calcium channel subunit alpha-1C (Homo sapiens, UniProt Q13936); assay: Inhibition of Cav1.2 (unknown origin)
Voltage-dependent L-type calcium channel subunit alpha-1C, sequence (Q13936 whole entry): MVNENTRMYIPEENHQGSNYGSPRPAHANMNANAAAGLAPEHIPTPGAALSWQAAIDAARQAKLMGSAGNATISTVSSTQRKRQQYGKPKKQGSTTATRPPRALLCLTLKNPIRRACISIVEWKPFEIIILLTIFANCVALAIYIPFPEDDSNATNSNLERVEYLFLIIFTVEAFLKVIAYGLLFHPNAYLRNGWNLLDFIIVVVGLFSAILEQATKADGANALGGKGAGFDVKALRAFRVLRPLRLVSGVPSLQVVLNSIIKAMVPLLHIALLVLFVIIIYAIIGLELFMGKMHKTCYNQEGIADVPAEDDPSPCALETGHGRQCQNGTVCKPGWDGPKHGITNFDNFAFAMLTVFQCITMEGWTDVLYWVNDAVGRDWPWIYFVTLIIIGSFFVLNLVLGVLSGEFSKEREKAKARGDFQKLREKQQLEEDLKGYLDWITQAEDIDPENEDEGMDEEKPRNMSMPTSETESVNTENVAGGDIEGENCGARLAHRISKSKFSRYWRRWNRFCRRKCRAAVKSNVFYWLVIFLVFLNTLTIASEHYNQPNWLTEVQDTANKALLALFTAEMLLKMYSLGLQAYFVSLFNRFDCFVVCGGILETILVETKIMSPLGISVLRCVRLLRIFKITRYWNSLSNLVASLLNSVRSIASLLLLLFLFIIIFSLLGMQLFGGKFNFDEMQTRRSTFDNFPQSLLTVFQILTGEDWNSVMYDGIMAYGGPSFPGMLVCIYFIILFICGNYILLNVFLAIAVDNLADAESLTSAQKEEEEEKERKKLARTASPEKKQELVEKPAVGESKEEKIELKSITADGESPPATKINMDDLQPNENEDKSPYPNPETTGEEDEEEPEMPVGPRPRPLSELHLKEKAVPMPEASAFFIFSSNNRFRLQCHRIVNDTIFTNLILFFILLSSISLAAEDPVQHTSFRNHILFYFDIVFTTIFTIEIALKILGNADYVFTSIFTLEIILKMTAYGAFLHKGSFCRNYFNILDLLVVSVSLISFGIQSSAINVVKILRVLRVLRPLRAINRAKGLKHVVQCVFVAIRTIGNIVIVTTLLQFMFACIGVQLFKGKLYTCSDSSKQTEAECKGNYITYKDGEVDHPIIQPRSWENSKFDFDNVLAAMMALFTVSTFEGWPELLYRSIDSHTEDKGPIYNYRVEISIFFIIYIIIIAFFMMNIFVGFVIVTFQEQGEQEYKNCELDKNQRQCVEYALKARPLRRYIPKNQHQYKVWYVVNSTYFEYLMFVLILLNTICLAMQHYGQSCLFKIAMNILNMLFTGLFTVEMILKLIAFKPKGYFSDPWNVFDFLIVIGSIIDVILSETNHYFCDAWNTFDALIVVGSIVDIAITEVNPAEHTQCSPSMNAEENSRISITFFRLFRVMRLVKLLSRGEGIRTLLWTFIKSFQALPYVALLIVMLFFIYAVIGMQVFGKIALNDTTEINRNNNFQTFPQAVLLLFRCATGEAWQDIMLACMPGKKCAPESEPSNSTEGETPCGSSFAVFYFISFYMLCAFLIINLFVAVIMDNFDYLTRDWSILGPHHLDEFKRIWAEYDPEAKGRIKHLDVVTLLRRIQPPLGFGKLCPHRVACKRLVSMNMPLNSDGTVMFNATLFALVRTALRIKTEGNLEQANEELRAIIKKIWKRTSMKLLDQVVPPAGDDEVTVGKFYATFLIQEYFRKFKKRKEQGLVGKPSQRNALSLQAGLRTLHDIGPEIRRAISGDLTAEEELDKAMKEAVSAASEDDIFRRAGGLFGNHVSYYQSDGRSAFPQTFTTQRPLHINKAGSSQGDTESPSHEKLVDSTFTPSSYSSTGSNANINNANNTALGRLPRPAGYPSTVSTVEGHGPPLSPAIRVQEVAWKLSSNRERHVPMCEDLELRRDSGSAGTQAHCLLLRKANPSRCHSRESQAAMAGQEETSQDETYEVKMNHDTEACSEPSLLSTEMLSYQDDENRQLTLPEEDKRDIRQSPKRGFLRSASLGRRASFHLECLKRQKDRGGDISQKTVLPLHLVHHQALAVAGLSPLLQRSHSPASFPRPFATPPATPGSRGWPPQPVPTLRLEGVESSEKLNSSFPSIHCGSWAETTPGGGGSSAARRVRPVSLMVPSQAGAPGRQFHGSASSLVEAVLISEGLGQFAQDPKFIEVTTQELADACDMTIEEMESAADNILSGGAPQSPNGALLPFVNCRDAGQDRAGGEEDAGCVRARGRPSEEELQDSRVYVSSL

Mus musculus [16] = assay: Antidiabetic activity in HFD fed C57BL/6N mouse assessed as decrease in blood glucose AUC administered as single oral dose pretreated for 60 mins followed by glucose challenge measured after 120 mins by OGTT; settings: read-out: MED
[17] = Drug uptake in C57BL/6N mouse whole blood at 0.1 mg/kg, po measured at 3 hrs; assay type: ADME, organism-based; settings: read-out: Drug uptake; outline: as §2
Mus musculus [18] = assay: Antidiabetic activity in HFD fed C57BL/6N mouse assessed as decrease in blood glucose AUC at 0.1 mg/kg administered as single oral dose pretreated for 60 mins followed by glucose challenge measured after 120 mins by OGTT; assay type: functional; set-up: scale not given: the % may be the effect or the level left; outline: as §1
Mus musculus [19] = assay: Antidiabetic activity in HFD fed C57BL/6N mouse assessed as increase in plasma insulin levels at 10 mg/kg, po cotreated with DPP4 inhibitor des-fluoro sitagliptin pretreated with compound for 60 mins followed by glucose challenge measured after 120 mins by OGTT; assay type: functional, organism-based
Mus musculus [20] = assay: Antidiabetic activity in HFD fed C57BL/6N mouse assessed as decrease in blood glucose AUC at 0.3 mg/kg administered as single oral dose pretreated for 60 mins followed by glucose challenge measured after 120 mins by OGTT; assay type: functional; set-up: scale not given: the % may be the effect or the level left; outline: as §1
Mus musculus [21] = assay: Antidiabetic activity in HFD fed C57BL/6N mouse assessed as decrease in blood glucose AUC at 0.03 mg/kg administered as single oral dose pretreated for 60 mins followed by glucose challenge measured after 120 mins by OGTT; assay type: functional; set-up: scale not given: the % may be the effect or the level left; outline: as §1
Mus musculus [22] = assay: Antidiabetic activity in HFD fed C57BL/6N mouse assessed as increase in circulating active GLP-1 levels at 10 mg/kg, po cotreated with DPP4 inhibitor des-fluoro sitagliptin pretreated with compound for 60 mins followed by glucose challenge measured after 120 mins by OGTT; assay type: functional, organism-based
[23] = Half life in rat at 1 mg/kg, iv or 2 mg/kg, po; assay type: ADME, organism-based; settings: in vivo; outline: as §3
[24] = Volume of distribution in dog at […], iv or 1 mg/kg, po; assay type: ADME, organism-based, Canis lupus familiaris; settings: in vivo
Mus musculus [25] = assay: Antidiabetic activity in HFD fed C57BL/6N mouse assessed as increase in circulating active GLP-1 levels at 10 mg/kg, po pretreated for 60 mins measured 5 mins post glucose challenge by OGTT; assay type: functional, organism-based
Outline: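 The SSTR5 antagonist was given orally at 10 mg/kg, alone or combined with des-fluoro sitagliptin at 10 mg/kg, ahead of an oral glucose challenge. Blood was sampled 5 min after glucose for circulating total GLP-1, active GLP-1[7-36] amide and plasma insulin.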

[26] = Drug uptake in C57BL/6N mouse whole blood at 0.03 mg/kg, po measured at 3 hrs; assay type: ADME, organism-based; settings: read-out: Drug uptake; outline: as §2
[27] = Solubility of the compound in 10% tween formulation; assay type: physicochemical
[28] = molecular target: T1, Prostaglandin D2 receptor (Homo sapiens, UniProt Q13258); assay: Inhibition of prostanoid DP receptor (unknown origin)
T1 sequence (Q13258 whole entry): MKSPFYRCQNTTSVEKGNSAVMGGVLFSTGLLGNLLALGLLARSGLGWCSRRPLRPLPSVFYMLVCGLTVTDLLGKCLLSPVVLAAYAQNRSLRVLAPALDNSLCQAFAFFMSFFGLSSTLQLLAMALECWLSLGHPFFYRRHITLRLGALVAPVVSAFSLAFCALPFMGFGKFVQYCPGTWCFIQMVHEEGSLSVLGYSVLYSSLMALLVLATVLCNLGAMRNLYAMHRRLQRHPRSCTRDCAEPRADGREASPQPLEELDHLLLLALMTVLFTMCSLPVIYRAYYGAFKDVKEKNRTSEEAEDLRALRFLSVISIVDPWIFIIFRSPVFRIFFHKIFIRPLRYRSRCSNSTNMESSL

[29] = Clearance in rhesus monkey at […], iv or 1 mg/kg, po; assay type: ADME, organism-based, Macaca mulatta; settings: in vivo
[30] = molecular target: Sodium channel protein type 5 subunit alpha (Homo sapiens, UniProt Q14524); assay: Inhibition of Nav1.5 (unknown origin)

- IC50 [1]: > 15 µM
- concentration at 3 h [4]: 0.131 µM
- Fu [5]: 5.4%
- clearance [6]: 0.912 L/h/kg
- bioavailability [9]: 40%
- IC50 (Cytochrome P450 2D6): > 50 µM
- Vd [10]: 1.39 L/kg
- half-life [11]: 16.5 h
- IC50 [12]: > 10 µM
- bioavailability [13]: 72%
- Cp(f) [14]: 0.0016 µM
- concentration at 3 h [17]: 0.011 µM
- half-life [23]: 1.9 h
- Vd [24]: 2.82 L/kg
- concentration at 3 h [26]: 0.004 µM
- solubility [27]: 5.3 mg/mL
- IC50 [28]: 3 µM
- clearance [29]: 0.708 L/h/kg
SMILES: CCOc1cc(CN2CCC3(CC2)CC(=O)N(c2ccc(C(=O)O)cc2)C3)cc(OCC)c1-c1ccc(F)cc1.O=C(O)C(F)(F)F
- Activity (Pancreatic islet [2]): inactive
- Activity (Mus musculus [3]): 74%
- Activity (Pancreatic islet [7]): Active
- Activity (Pancreatic islet [8]): inactive
- IC50 [15]: > 15 µM
- minimal effective dose (Mus musculus [16]): 0.1 mg/kg
- Activity (Mus musculus [18]): 58%
- Activity (Mus musculus [19]): Active
- Activity (Mus musculus [20]): 59%
- Activity (Mus musculus [21]): 23%
- Activity (Mus musculus [22]): Active
- Activity (Mus musculus [25]): Active
- IC50 [30]: > 15 µM
